Experimental data taken from ChEMBL document CHEMBL4414574, “Structure-Based Discovery and Development of a Series of Potent and Selective Bromodomain and Extra-Terminal Protein Inhibitors” (J Med Chem, 2019).
Calls of active or inactive are those of the source. No cut-off for these calls is given here.

Key:
MV4-11 [1] = assay: Antitumor activity against human MV4-11 cells xenografted in Balb/c nude mouse assessed as tumor growth inhibition at 50 mg/kg, po administered once daily and measured twice a week by caliper method relative to control; type: functional; conditions: MV4-11, po, read-out: TGI
Homo sapiens = species on record: Homo sapiens; assay: Antiproliferative activity against human TY82 cells after 72 hrs by CCK8 or SRB assay; type: functional, cell-based
MV4-11 [2] = assay: Induction of apoptosis in human MV4-11 cells after 24 hrs by Annexin V staining based assay; type: functional, cell-based
MM1.S = assay: Antiproliferative activity against human MM1S cells after 72 hrs by CCK8 or SRB assay; type: functional, cell-based
In short: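 IC50 against MM.1S cell proliferation was taken as the mean of three independent experiments, each run in triplicate, reported with SEM.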

MV4-11 [3] = assay: Induction of apoptosis in human MV4-11 cells assessed as reduction in c-IAP2 level after 24 hrs by Western blot analysis; type: functional, cell-based
MV4-11 [4] = assay: Induction of apoptosis in human MV4-11 cells assessed as reduction in c-IAP1 level after 24 hrs by Western blot analysis; type: functional, cell-based
MV4-11 [5] = assay: Induction of apoptosis in human MV4-11 cells assessed as increase in cleaved caspase-9 level after 24 hrs by Western blot analysis; type: functional, cell-based
In short: (§1)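 MV4-11 cells exposed to test agent at the indicated doses for 24 h. Lysates immunoblotted for full-length and cleaved caspase-3, -7, -8 and -9, with GAPDH as the loading reference.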

MV4-11 [6] = assay: Antiproliferative activity against human MV4-11 cells after 72 hrs by CCK8 or SRB assay; type: functional, cell-based
RKO = assay: Induction of cell cycle arrest in human RKO cells assessed as increase in accumulation at G1 phase at 100 nM after 24 hrs by propidium iodide staining based flow cytometric analysis; type: functional
MV4-11 [7] = assay: Induction of apoptosis in human MV4-11 cells assessed as increase in cleaved caspase-8 level after 24 hrs by Western blot analysis; type: functional, cell-based; in short: as §1
MV4-11 [8] = assay: Antitumor activity against human MV4-11 cells xenografted in Balb/c nude mouse assessed as tumor growth inhibition at 100 mg/kg, po administered once daily and measured twice a week by caliper method relative to control; type: functional; conditions: MV4-11, po, read-out: TGI
MV4-11 [9] = assay: Induction of apoptosis in human MV4-11 cells assessed as reduction in XIAP level after 24 hrs by Western blot analysis; type: functional, cell-based
[10] = target: Bromodomain-containing protein 4 (Homo sapiens, UniProt O60885); assay: Displacement of 5-FITC labelled (+)-JQ1 from His6-tagged human BRD4 bromodomain 1 expressed in Escherichia coli BL21(DE3) )-codon plus-RIL cells incubated for 4 hrs in dark condition by fluorescence anisotropy binding assay
[11] = AUC (0 to t) in ICR mouse at 10 mg/kg, po administered via gavage measured after 0.25 to 24 hrs by UPLC/MS analysis; type: ADME, organism-based; design: time 0.25-24 hr, dose 10 mg/kg, route oral; conditions: in vivo
In short: (§2)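 Male ICR mice were dosed orally in 1% DMSO/0.5% HPMC vehicle. Plasma (and brain, where stated) concentrations gave Tmax, Cmax, T1/2, AUC0-t and AUC0-inf.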

CYP3A4 = CYP3A4 (Homo sapiens, UniProt P08684); assay: Reversible inhibition of CYP3A4 in human liver microsomes at 10 uM using midazolam or testosterone as substrate preincubated for 5 mins followed by NADPH addition and measured after 20 mins relative to control; type: ADME; conditions: probe midazolam or testosterone
In short: (§3)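 Human liver microsomes 0.2 mg/mL, 100 mM phosphate pH 7.4, 10 μM test compound, probe cocktail (10 μM midazolam, 100 μM testosterone, 10 μM dextromethorphan, 20 μM diclofenac, 100 μM phenacetin, 100 μM mephenytoin); organic solvent <1%; 5 min preincubation at 37 °C, started with NADPH-generating system, 20 min reaction; metabolite formation expressed relative to PBS control.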

[12] = AUC (0 to infinity) in ICR mouse at 10 mg/kg, po administered via gavage measured after 0.25 to 24 hrs by UPLC/MS analysis; type: ADME, organism-based; design: dose 10 mg/kg, route oral, time infinity; conditions: in vivo; in short: as §2
Cytochrome P450 2C9 = Cytochrome P450 2C9 (Homo sapiens, UniProt P11712); assay: Time-dependent inhibition of CYP2C9 in human liver microsomes at 10 uM using diclofenac as substrate preincubated up to 30 mins followed by NADPH generating system addition and measured after 10 mins; type: ADME
In short: (§4)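 Human liver microsomes 0.2 mg/mL, 100 mM phosphate pH 7.4, 10 μM test compound, preincubated 0, 5, 10 and 30 min at 37 °C; then NADPH plus probe cocktail (5 μM midazolam, 50 μM testosterone, 5 μM dextromethorphan, 10 μM diclofenac, 50 μM phenacetin, 50 μM S-(+)-mephenytoin) added; 10 min reaction; kobs in units of 10^-4/min.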

[13] = Tmax in ICR mouse at 10 mg/kg, po administered via gavage measured after 0.25 to 24 hrs by UPLC/MS analysis; type: ADME, organism-based; conditions: in vivo
In short: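 Male ICR mice dosed orally (3, 10 or 100 mg/kg, per line) in 1% DMSO/0.5% HPMC vehicle; plasma drug levels measured.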

Cytochrome P450 2D6 = Cytochrome P450 2D6 (Homo sapiens, UniProt P10635); assay: Time-dependent inhibition of CYP2D6 in human liver microsomes at 10 uM using dextromethorphan as substrate preincubated up to 30 mins followed by NADPH generating system addition and measured after 10 mins; type: ADME; in short: as §4
CYP1A2 = CYP1A2 (Homo sapiens, UniProt P05177); assay: Reversible inhibition of CYP1A2 in human liver microsomes at 10 uM using phenacetin as substrate preincubated for 5 mins followed by NADPH generating system addition and measured after 20 mins relative to control; type: ADME; conditions: probe phenacetin; in short: as §3
[14] = Half life in human liver microsomes at 1 uM preincubated for 5 mins followed by NADPH addition and measured after 5 to 30 mins by LC/MS/MS analysis; type: ADME, Microsome
Cytochrome P450 3A4 = Cytochrome P450 3A4 (Homo sapiens, UniProt P08684); assay: Time-dependent inhibition of CYP3A4 in human liver microsomes at 10 uM using midazolam or testosterone as substrate preincubated up to 30 mins followed by NADPH generating system addition and measured after 10 mins; type: ADME; in short: as §4
Cytochrome P450 1A2 = target: T1, Cytochrome P450 1A2 (Homo sapiens, UniProt P05177); assay: Time-dependent inhibition of CYP1A2 in human liver microsomes at 10 uM using phenacetin as substrate preincubated up to 30 mins followed by NADPH generating system addition and measured after 10 mins; type: ADME; in short: as §4
T1 sequence (P05177 whole entry): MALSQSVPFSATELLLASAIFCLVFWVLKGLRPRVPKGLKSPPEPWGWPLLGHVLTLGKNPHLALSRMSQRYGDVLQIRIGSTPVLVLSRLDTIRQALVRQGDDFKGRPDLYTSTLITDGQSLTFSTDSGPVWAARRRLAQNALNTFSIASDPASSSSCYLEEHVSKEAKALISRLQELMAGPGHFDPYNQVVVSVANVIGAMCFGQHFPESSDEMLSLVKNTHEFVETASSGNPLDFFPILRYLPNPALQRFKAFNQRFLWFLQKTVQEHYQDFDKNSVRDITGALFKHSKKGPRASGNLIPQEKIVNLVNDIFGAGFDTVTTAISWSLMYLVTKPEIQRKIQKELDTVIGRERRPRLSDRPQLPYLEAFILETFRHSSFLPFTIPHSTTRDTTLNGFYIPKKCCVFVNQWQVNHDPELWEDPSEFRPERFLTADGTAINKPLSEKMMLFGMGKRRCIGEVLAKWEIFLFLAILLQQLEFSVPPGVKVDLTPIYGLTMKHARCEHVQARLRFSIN

[15] = Intrinsic clearance in human liver microsomes at 1 uM preincubated for 5 mins followed by NADPH addition and measured after 5 to 30 mins by LC/MS/MS analysis; type: ADME, Microsome; conditions: read-out: CLH
In short: (§5)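 Liver microsomes (0.5 mg/mL) preincubated 5 min at 37 °C with 1 μM compound in 0.1 M phosphate buffer pH 7.4 containing 1 mM EDTA and 5 mM MgCl2; started with 1 mM NADPH; sampled at 0, 5, 10 and 30 min; quenched with cold acetonitrile; parent remaining quantified by LC/MS/MS.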

CYP2C19 = CYP2C19 (Homo sapiens, UniProt P33261); assay: Reversible inhibition of CYP2C19 in human liver microsomes at 10 uM using mephenytoin as substrate preincubated for 5 mins followed by NADPH generating system addition and measured after 20 mins relative to control; type: ADME; conditions: probe mephenytoin; in short: as §3
[16] = Half life in mouse liver microsomes at 1 uM preincubated for 5 mins followed by NADPH addition and measured after 5 to 30 mins by LC/MS/MS analysis; type: ADME, Microsome; conditions: mouse liver microsomes
[17] = Half life in ICR mouse at 10 mg/kg, po administered via gavage measured after 0.25 to 24 hrs by UPLC/MS analysis; type: ADME, organism-based; conditions: in vivo
In short: (§6)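 Male ICR mice dosed orally in 1% DMSO/0.5% HPMC vehicle; plasma or brain drug levels used to derive Tmax, Cmax, AUC0-t, AUC0-inf and T1/2.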

[18] = Cmax in ICR mouse at 10 mg/kg, po administered via gavage measured after 0.25 to 24 hrs by UPLC/MS analysis; type: ADME, organism-based; design: dose 10 mg/kg, route oral; conditions: in vivo; in short: as §6
Cytochrome P450 2C19 = Cytochrome P450 2C19 (Homo sapiens, UniProt P33261); assay: Time-dependent inhibition of CYP2C19 in human liver microsomes at 10 uM using mephenytoin as substrate preincubated up to 30 mins followed by NADPH generating system addition and measured after 10 mins; type: ADME; in short: as §4
CYP2C9 = CYP2C9 (Homo sapiens, UniProt P11712); assay: Reversible inhibition of CYP2C9 in human liver microsomes at 10 uM using diclofenac as substrate preincubated for 5 mins followed by NADPH generating system addition and measured after 20 mins relative to control; type: ADME; conditions: probe diclofenac; in short: as §3
[19] = Intrinsic clearance in mouse liver microsomes at 1 uM preincubated for 5 mins followed by NADPH addition and measured after 5 to 30 mins by LC/MS/MS analysis; type: ADME, Microsome; conditions: read-out: CLH; in short: as §5

Sequence of Cytochrome P450 3A4 (P08684 whole entry): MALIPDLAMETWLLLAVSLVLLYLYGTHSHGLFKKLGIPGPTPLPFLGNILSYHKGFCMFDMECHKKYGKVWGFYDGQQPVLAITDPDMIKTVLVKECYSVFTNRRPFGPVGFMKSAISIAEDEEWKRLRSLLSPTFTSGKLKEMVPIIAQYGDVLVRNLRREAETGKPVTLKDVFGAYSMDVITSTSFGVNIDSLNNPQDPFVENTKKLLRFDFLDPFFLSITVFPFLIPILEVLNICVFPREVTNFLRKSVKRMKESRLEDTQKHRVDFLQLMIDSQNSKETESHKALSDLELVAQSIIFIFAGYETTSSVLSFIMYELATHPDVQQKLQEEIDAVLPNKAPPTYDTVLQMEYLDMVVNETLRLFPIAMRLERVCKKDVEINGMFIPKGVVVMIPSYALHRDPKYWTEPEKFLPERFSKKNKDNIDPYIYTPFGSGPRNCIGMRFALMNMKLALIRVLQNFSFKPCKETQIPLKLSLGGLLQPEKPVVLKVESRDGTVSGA
Sequence of CYP3A4 (P08684 whole entry): as above
Sequence of Cytochrome P450 2C9 (P11712 whole entry): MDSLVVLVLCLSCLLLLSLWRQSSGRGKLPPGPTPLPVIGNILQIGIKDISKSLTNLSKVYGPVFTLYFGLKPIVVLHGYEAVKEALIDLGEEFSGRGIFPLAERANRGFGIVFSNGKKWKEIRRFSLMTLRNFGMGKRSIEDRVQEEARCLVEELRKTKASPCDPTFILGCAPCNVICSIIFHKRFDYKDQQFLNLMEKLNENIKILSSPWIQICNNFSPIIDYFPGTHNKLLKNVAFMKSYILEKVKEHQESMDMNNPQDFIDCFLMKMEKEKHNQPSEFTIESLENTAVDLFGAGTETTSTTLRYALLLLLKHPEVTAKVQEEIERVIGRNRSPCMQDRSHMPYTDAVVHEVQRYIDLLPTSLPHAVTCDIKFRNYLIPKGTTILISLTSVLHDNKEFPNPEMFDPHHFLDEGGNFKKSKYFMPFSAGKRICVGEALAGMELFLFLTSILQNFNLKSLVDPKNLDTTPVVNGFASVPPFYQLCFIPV
Sequence of CYP2C9 (P11712 whole entry): as above
Sequence of Cytochrome P450 2C19 (P33261 whole entry): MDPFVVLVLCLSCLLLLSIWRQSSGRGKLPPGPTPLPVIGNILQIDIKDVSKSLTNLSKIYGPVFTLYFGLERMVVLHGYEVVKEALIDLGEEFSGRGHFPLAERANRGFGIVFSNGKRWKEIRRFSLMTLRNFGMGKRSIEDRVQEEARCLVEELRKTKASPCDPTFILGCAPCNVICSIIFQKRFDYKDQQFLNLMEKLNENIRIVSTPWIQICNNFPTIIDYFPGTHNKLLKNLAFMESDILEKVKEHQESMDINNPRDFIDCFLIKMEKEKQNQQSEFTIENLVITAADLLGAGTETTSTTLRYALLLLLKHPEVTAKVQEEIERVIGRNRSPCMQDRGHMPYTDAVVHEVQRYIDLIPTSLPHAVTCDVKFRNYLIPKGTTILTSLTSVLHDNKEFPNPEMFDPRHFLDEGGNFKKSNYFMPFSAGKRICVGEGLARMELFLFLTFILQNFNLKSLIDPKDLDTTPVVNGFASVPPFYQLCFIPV
Sequence of CYP2C19 (P33261 whole entry): as above
Sequence of Cytochrome P450 2D6 (P10635 whole entry): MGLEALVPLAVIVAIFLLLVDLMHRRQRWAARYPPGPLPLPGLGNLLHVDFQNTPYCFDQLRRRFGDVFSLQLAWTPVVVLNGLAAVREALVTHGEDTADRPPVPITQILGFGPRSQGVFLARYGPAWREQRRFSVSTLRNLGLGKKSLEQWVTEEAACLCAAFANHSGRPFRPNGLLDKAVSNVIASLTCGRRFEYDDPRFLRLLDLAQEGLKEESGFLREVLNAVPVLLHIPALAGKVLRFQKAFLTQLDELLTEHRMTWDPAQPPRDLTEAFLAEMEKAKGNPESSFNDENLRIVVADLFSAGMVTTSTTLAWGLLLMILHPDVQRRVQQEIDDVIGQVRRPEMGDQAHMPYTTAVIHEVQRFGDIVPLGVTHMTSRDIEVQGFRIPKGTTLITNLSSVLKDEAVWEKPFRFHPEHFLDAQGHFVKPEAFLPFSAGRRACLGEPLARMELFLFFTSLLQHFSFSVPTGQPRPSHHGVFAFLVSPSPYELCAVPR

In the case of `Cc1sc2c(c1C)C(c1ccc(Cl)cc1)=N[C@@H](CC(=O)Nc1ccc(O)cc1)c1nnc(C)n1-2` [BIRABRESIB], the inhibition in vivo at 50 mg/kg (MV4-11 [1]) is reported as 71.5%, the Activity (Homo sapiens) is reported as “Active” and the Activity (MV4-11 [2]) is reported as “Active”. The IC50 (MM1.S) was 6.3 nM, the Activity (MV4-11 [3]) was “Dose-dependent effect” and the Activity (MV4-11 [4]) was “Dose-dependent effect”. The Activity (MV4-11 [5]) was “Dose-dependent effect”, the Activity (MV4-11 [6]) was “Active” and the Activity (RKO) was “Active”. The Activity (MV4-11 [7]) was “Dose-dependent effect”, the inhibition in vivo at 100 mg/kg (MV4-11 [8]) was 87.5% and the Activity (MV4-11 [9]) was “Dose-dependent effect”.
With `Cc1ccc(-n2nc(C(=O)N3CCN(C)CC3)nc2-c2ccc3c(c2)N(C2CC2)C(C)C(=O)N3C)cc1` (configuration not stated) the IC50 [10] was 9.4 nM, the AUC(0-t) [11] was 2740 ng·h/mL and the inhibition at 20 min, 10 µM (CYP3A4) was 12%. For the same molecule, the AUC(0-inf) [12] was 2760 ng·h/mL, the TDI (Cytochrome P450 2C9) was 19 ×10⁻⁴ /min and the Tmax [13] was 0.3 h. It also gave a TDI (Cytochrome P450 2D6) of 14 ×10⁻⁴ /min, an IC50 (MM1.S) of 8 nM and an inhibition at 20 min, 10 µM (CYP1A2) of 2%. The half-life at 1 µM [14] was 1.03 h, the TDI (Cytochrome P450 3A4) was 19 ×10⁻⁴ /min and the TDI (Cytochrome P450 1A2) was 41 ×10⁻⁴ /min. It also gave a microsomal CLint at 1 µM [15] of 22 µL/min/mg, an inhibition at 20 min, 10 µM (CYP2C19) of 17% and a half-life at 1 µM [16] of 1.78 h. The half-life [17] was 1.7 h, the Cmax [18] was 1230 ng/mL and the TDI (Cytochrome P450 2C19) was “Not Active”. It also gave an inhibition at 20 min, 10 µM (CYP2C9) of 6% and a microsomal CLint at 1 µM [19] of 13 µL/min/mg.
